In ChEMBL document CHEMBL4145615, “Indolyl Azaspiroketal Mannich Bases Are Potent Antimycobacterial Agents with Selective Membrane Permeabilizing Effects and in Vivo Activity” (J Med Chem, 2018):
Values after ≈ are worked out from the molar mass of the structure shown.

Assays:
Mus musculus [1] = experiment: AUC in CD1 mouse at 25 mg/kg, po administered as single dose by LC/MS-MS analysis; type: ADME, organism-based; details: in vivo
In short: (§1)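 Uninfected CD-1 mice (n=2 per compound), single oral dose 25 mg/kg as a solution in 5% DMA/65% PEG300/30% D5W. Blood taken at 30 min, 1, 3, 5 h and plasma separated by centrifugation. Lungs taken at 5 h and homogenized in ~5 volumes PBS. Levels measured by LC/MS-MS after acetonitrile/methanol protein precipitation with verapamil internal standard. AUC and Cmax calculated from mean concentrations.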

[2] = Drug uptake in lungs of CD1 mouse at 25 mg/kg, po administered as single dose measured at 5 hrs post dose by LC/MS-MS analysis; type: ADME, organism-based; details: lung, read-out: Drug uptake; in short: as §1
[3] = Ratio of drug level in CD1 mouse lung to plasma at 25 mg/kg, po administered as single dose measured at 5 hrs post dose by LC/MS-MS analysis; type: ADME, organism-based
In short: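 Blood taken at 30 min, 1, 3, 5 h and plasma separated by centrifugation. Lungs taken at 5 h and homogenized in ~5 volumes PBS. Levels measured by LC/MS-MS after acetonitrile/methanol protein precipitation with verapamil internal standard. AUC and Cmax calculated from mean concentrations.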

[4] = Half life in rat liver microsomes at 1 uM preincubated for 5 mins followed by NADPH addition measure up to 45 mins by LC-MS analysis; type: ADME, microsome; details: 0.75 h
In short: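 Male rat liver microsomes, incubated 45 min at 37°C. Half-life reported as mean ± SD.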

[5] = Cmax in CD1 mouse at 25 mg/kg, po administered as single dose by LC/MS-MS analysis; type: ADME, organism-based; parameters: dose 25 mg/kg, route oral; details: in vivo; in short: as §1
Mus musculus [6] = experiment: Acute toxicity in BALB/c mouse at 100 mg/kg administered via oral gavage for 3 days measured over 7 days; type: organism-based; details: in vivo, 168 h
In short: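 BALB/c mice, 3 per group, oral gavage at 100 mg/kg in 200 μL of equal volumes PEG400 and 5% glucose. Dosed on three consecutive days, then monitored 7 days. Euthanized by CO2 and examined for gross pathological changes.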

[7] = test system: Mycobacterium tuberculosis; experiment: Antimycobacterial activity against Mycobacterium tuberculosis H37Rv ATCC 27294 after 7 days by broth dilution method; type: functional; details: H37Rv ATCC 27294, 168 h
[8] = Drug uptake in lung of Mycobacterium tuberculosis H37Rv infected BALB/c mouse at 100 mg/kg administered 6 days per week for 4 weeks via oral gavage; type: ADME, organism-based; details: in vivo, read-out: Drug uptake
[9] = Hemolytic activity against human RBC after 1 hr; type: ADME, cell-based, Erythrocyte; details: red blood cells (erythrocytes)
In short: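 Human red blood cells were exposed to the test compound at a range of concentrations in phosphate-buffered saline for 1 h at 37°C. Hemolysis was referenced to 2% Triton X-100, taken as 100% hemolysis. The value reported is the concentration that lyses 50% of RBCs.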

Mus musculus [10] = experiment: Toxicity in CD1 mouse at 25 mg/kg, po administered as single dose by LC/MS-MS analysis; type: organism-based; details: in vivo
In short: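 Uninfected CD-1 mice (n=2 per compound) received a single oral 25 mg/kg dose as a solution in 5% DMA/65% PEG300/30% D5W. Tail-bleed blood was taken at 30 min, 1, 3 and 5 h and spun to plasma. Lungs were taken at 5 h and homogenized in about 5 volumes of PBS. Samples were acetonitrile/methanol-precipitated with verapamil internal standard and quantified by LC-MS/MS against standard curves in drug-free CD1 plasma.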

[11] = Plasma concentration in CD1 mouse at 25 mg/kg, po administered as single dose measured at 5 hrs post dose by LC/MS-MS analysis; type: ADME, organism-based; in short: as §1

CCCCCCCCn1cc(CN2CCC3(CC2)OCCO3)c2ccc(OC)cc21
AUC (Mus musculus [1]): 173 ng·h/mL
concentration at 5 h [2]: 468 ng/g
Kp at 5 h [3]: 14.2
t1/2 [4]: 17.4 min
Cmax [5]: 42 ng/mL
Activity (Mus musculus [6]): Non-Toxic
MIC50 [7]: 1.2 µM (≈ 0.498 µg/mL)
MIC90 [7]: 2.3 µM (≈ 0.954 µg/mL)
concentration [8]: 1000 nM
HC50 at 1 h [9]: 75 µM
Activity (Mus musculus [10]): Non-Toxic
concentration at 5 h [11]: 33 ng/mL
